Laboratory results from ChEMBL document CHEMBL1154204, “Design, synthesis and pharmacological screening of novel nitric oxide donors containing 1,5-diarylpyrazolin-3-one as nontoxic NSAIDs” (Eur J Med Chem, 2009).
In brackets after ≈: the same amount, converted by molar mass.

Key:
Rattus norvegicus [1] = experiment: Antiinflammatory activity in Wistar rat assessed as inhibition of carrageenan-induced paw edema measured after 1 hr at 6 mg/kg, po equimolar dose of indomethacin administered 1 hr before carrageenan challenge; type: functional
Procedure, shortened: (§1)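 Wistar rats of either sex, 120–140 g, fasted 24 h, n = 6 per group. Compounds were suspended in 1.0% aqueous sodium CMC and dosed orally, equimolar to indomethacin 6 mg/kg, 1 h before subplantar carrageenan (1.0% w/v, 0.1 mL) into the right hind paw. Paw volume was read by plethysmometer before and after injection. Results are % inhibition versus vehicle control. ANOVA with Dunnett's test.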

Rattus norvegicus [2] = experiment: Antiinflammatory activity in Wistar rat assessed as inhibition of carrageenan-induced paw edema measured after 2 hrs at 6 mg/kg, po equimolar dose of indomethacin administered 1 hr before carrageenan challenge; type: functional; procedure, shortened: as §1
Rattus norvegicus [3] = experiment: Antiinflammatory activity in Wistar rat assessed as inhibition of carrageenan-induced paw edema measured after 3 hrs at 6 mg/kg, po equimolar dose of indomethacin administered 1 hr before carrageenan challenge; type: functional; procedure, shortened: as §1
Mus musculus = experiment: Analgesic activity in Swiss albino mouse assessed as inhibition of acetic acid-induced writhing at 0.00001911 mol/kg, po administered 1 hr before acetic acid challenge measured after 25 mins; type: functional
Procedure, shortened: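 Acetic acid writhing in mice. Compounds were suspended in 1.0% aqueous sodium CMC and given orally at equimolar doses equivalent to 6 mg/kg indomethacin (0.00001911 mol/kg). Writhes were counted over 25 min after treatment, n = 6, and reported as % inhibition versus vehicle control. One-way ANOVA with Dunnett's test.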

Rattus norvegicus [4] = experiment: Gastrointestinal toxicity in Wistar rat assessed as ulcer incidence at 33.70 mg/kg, po; type: organism-based; design: dose 33.7 mg/kg, route oral; conditions: in vivo, 33.7 mg/kg
Rattus norvegicus [5] = experiment: Gastrointestinal toxicity in Wistar rat assessed as ulcer index at 33.70 mg/kg, po; type: organism-based; design: dose 33.7 mg/kg, route oral; conditions: in vivo, 33.7 mg/kg
Rattus norvegicus [6] = experiment: Gastrointestinal toxicity in Wistar rat assessed as ulcer incidence at 34.84 mg/kg, po; type: organism-based; design: dose 34.84 mg/kg, route oral; conditions: in vivo
Rattus norvegicus [7] = experiment: Gastrointestinal toxicity in Wistar rat assessed as ulcer index at 34.84 mg/kg, po; type: organism-based; design: dose 34.84 mg/kg, route oral; conditions: in vivo
Rattus norvegicus [8] = experiment: Gastrointestinal toxicity in Wistar rat assessed as ulcer incidence at 40.71 mg/kg, po; type: organism-based; design: dose 40.71 mg/kg, route oral; conditions: in vivo
Rattus norvegicus [9] = experiment: Gastrointestinal toxicity in Wistar rat assessed as ulcer index at 40.71 mg/kg, po; type: organism-based; design: dose 40.71 mg/kg, route oral; conditions: in vivo
Rattus norvegicus [10] = experiment: Gastrointestinal toxicity in Wistar rat assessed as ulcer incidence at 38.27 mg/kg, po; type: organism-based; design: dose 38.27 mg/kg, route oral; conditions: in vivo
Rattus norvegicus [11] = experiment: Gastrointestinal toxicity in Wistar rat assessed as ulcer index at 38.27 mg/kg, po; type: organism-based; design: dose 38.27 mg/kg, route oral; conditions: in vivo
Rattus norvegicus [12] = experiment: Gastrointestinal toxicity in Wistar rat assessed as gastric mucosal layer disruption at 33.70 mg/kg, po by histopathological study; type: organism-based, Gastric mucosa; design: dose 33.7 mg/kg, route oral; conditions: in vivo, 33.7 mg/kg
Rattus norvegicus [13] = experiment: Gastrointestinal toxicity in Wistar rat assessed as gastric mucosal layer disruption at 34.84 mg/kg, po by histopathological study; type: organism-based, Gastric mucosa; design: dose 34.84 mg/kg, route oral; conditions: in vivo
Rattus norvegicus [14] = experiment: Gastrointestinal toxicity in Wistar rat assessed as gastric mucosal layer disruption at 40.71 mg/kg, po by histopathological study; type: organism-based, Gastric mucosa; design: dose 40.71 mg/kg, route oral; conditions: in vivo
Rattus norvegicus [15] = experiment: Gastrointestinal toxicity in Wistar rat assessed as gastric mucosal layer disruption at 38.27 mg/kg, po by histopathological study; type: organism-based, Gastric mucosa; design: dose 38.27 mg/kg, route oral; conditions: in vivo
Aorta = experiment: Vasorelaxant activity in Wistar rat aorta assessed as inhibition of norepinephrine-induced contractions; type: functional, tissue-based
Procedure, shortened: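 Endothelium-intact aortic rings were accepted only if relaxation was ≥70% of the NE-induced contraction. Rings were then contracted with NE or 30 mM KCl, and test compounds were added cumulatively once a stable plateau was reached. EC50 values were calculated from cumulative concentration-response curves.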

[16] = Induction of nitric oxide release at 0.1 mM in pH 7.4 phosphate buffer in presence of 5 mM L-cysteine by Griess method; conditions: pH 7.4, 100 µM
Rattus norvegicus [17] = experiment: Gastrointestinal toxicity in Wistar rat assessed as ulcer incidence at 24 mg/kg, po; type: organism-based; design: dose 24 mg/kg, route oral; conditions: in vivo
Rattus norvegicus [18] = experiment: Gastrointestinal toxicity in Wistar rat assessed as gastric mucosal layer disruption at 24 mg/kg, po by histopathological study; type: organism-based, Gastric mucosa; design: dose 24 mg/kg, route oral; conditions: in vivo
Rattus norvegicus [19] = experiment: Antiinflammatory activity in Wistar rat assessed as inhibition of carrageenan-induced paw edema measured after 1 hr at 6 mg/kg, po administered 1 hr before carrageenan challenge; type: functional; procedure, shortened: as §1
Rattus norvegicus [20] = experiment: Antiinflammatory activity in Wistar rat assessed as inhibition of carrageenan-induced paw edema measured after 2 hrs at 6 mg/kg, po administered 1 hr before carrageenan challenge; type: functional; procedure, shortened: as §1
Rattus norvegicus [21] = experiment: Antiinflammatory activity in Wistar rat assessed as inhibition of carrageenan-induced paw edema measured after 3 hrs at 6 mg/kg, po administered 1 hr before carrageenan challenge; type: functional; procedure, shortened: as §1

Compound | inhibition in vivo (Rattus norvegicus [1]) [%] | inhibition in vivo (Rattus norvegicus [2]) [%] | inhibition in vivo (Rattus norvegicus [3]) [%] | inhibition (INH) (Mus musculus) [%] | Activity (Rattus norvegicus [4]) | Activity (Rattus norvegicus [5]) | Activity (Rattus norvegicus [6]) | Activity (Rattus norvegicus [7]) | Activity (Rattus norvegicus [8]) | Activity (Rattus norvegicus [9]) | Activity (Rattus norvegicus [10]) | Activity (Rattus norvegicus [11]) | Activity (Rattus norvegicus [12]) | Activity (Rattus norvegicus [13]) | Activity (Rattus norvegicus [14]) | Activity (Rattus norvegicus [15]) | EC50 (Aorta) [µg/mL] | Activity [16] [%] | also measured
CCOC(=O)c1c(-c2ccccc2OC)n(-c2ccc(C(=O)NNC(=O)CO[N+](=O)[O-])cc2)[nH]c1=O | 31 | 30.7 | 25.1 | 50.98 | Non-toxic | Non-toxic | Non-toxic | Non-toxic | Non-toxic | Non-toxic | Non-toxic | Non-toxic | Non-toxic | Non-toxic | Non-toxic | Non-toxic | 63.1 (≈ 126 µM) | 0.35 | 
O=C(O)Cc1ccccc1Nc1c(Cl)cccc1Cl [DICLOFENAC] |  |  |  |  |  |  |  |  |  |  |  |  |  |  |  |  |  |  | Activity (Rattus norvegicus [17]): Toxic; Activity (Rattus norvegicus [18]): Toxic
O=C(CO[N+](=O)[O-])NNC(=O)c1ccc(-n2[nH]c(=O)cc2-c2ccccc2)cc1 | 19.8 | 16.1 | 20.5 | 53.92 |  |  |  |  |  |  |  |  |  |  |  |  | 26.7 (≈ 67.3 µM) | 0.51 | 
CCOC(=O)c1c(-c2ccccc2O)n(-c2ccc(C(=O)NNC(=O)CO[N+](=O)[O-])cc2)[nH]c1=O | 27.8 | 26.6 | 21.1 | 10.78 |  |  |  |  |  |  |  |  |  |  |  |  | 70.8 (≈ 146 µM) | 0.27 | 
O=C(CO[N+](=O)[O-])NNC(=O)c1ccc(-n2[nH]c(=O)cc2-c2ccccc2O)cc1 | 23 | 19.3 | 16.4 | 16.66 |  |  |  |  |  |  |  |  |  |  |  |  | 17.8 (≈ 43.1 µM) | 0.69 | 
CCOC(=O)c1c(-c2ccc(Cl)cc2)n(-c2ccc(C(=O)NNC(=O)CO[N+](=O)[O-])cc2)[nH]c1=O | 3.2 | 10.4 | 6.43 | 6.86 |  |  |  |  |  |  |  |  |  |  |  |  | 50.2 (≈ 99.6 µM) | 0.37 | 
O=C(CO[N+](=O)[O-])NNC(=O)c1ccc(-n2[nH]c(=O)cc2-c2ccc([N+](=O)[O-])cc2)cc1 | 23.6 | 27.1 | 24 | 45.09 | Non-toxic | Non-toxic | Non-toxic | Non-toxic | Non-toxic | Non-toxic | Non-toxic | Non-toxic | Non-toxic | Non-toxic | Non-toxic | Non-toxic | 49.1 (≈ 111 µM) | 0.39 | 
CCOC(=O)c1c(-c2ccc([N+](=O)[O-])cc2)n(-c2ccc(C(=O)NNC(=O)CO[N+](=O)[O-])cc2)[nH]c1=O | 27.8 | 28.1 | 22.2 | 45.9 |  |  |  |  |  |  |  |  |  |  |  |  | 28.2 (≈ 54.8 µM) | 0.49 | 
COc1ccc2c(c1)c(CC(=O)O)c(C)n2C(=O)c1ccc(Cl)cc1 [INDOMETHACIN] |  |  |  | 54.9 |  |  |  |  |  |  |  |  |  |  |  |  |  |  | inhibition in vivo at 6 mg/kg (Rattus norvegicus [19]): 52.7%; inhibition in vivo at 6 mg/kg (Rattus norvegicus [20]): 58.3%; inhibition in vivo at 6 mg/kg (Rattus norvegicus [21]): 57.9%
CCOC(=O)c1c(-c2ccccc2)n(-c2ccc(C(=O)NNC(=O)CO[N+](=O)[O-])cc2)[nH]c1=O | 54 | 57.8 | 59.6 | 56.86 | Non-toxic | Non-toxic | Non-toxic | Non-toxic | Non-toxic | Non-toxic | Non-toxic | Non-toxic | Non-toxic | Non-toxic | Non-toxic | Non-toxic | 35.5 (≈ 75.6 µM) | 0.46 | 
COc1ccccc1-c1cc(=O)[nH]n1-c1ccc(C(=O)NNC(=O)CO[N+](=O)[O-])cc1 |  | 55.7 | 57.9 | 51.96 | Non-toxic | Non-toxic | Non-toxic | Non-toxic | Non-toxic | Non-toxic | Non-toxic | Non-toxic | Non-toxic | Non-toxic | Non-toxic | Non-toxic | 66.8 (≈ 156 µM) | 0.32 | inhibition in vivo at 6 mg/kg (Rattus norvegicus [1]; dose 6 mg/kg): 55.1%
O=C(CO[N+](=O)[O-])NNC(=O)c1ccc(-n2[nH]c(=O)cc2-c2ccc(Cl)cc2)cc1 | 5.88 | 11.4 | 5.84 | 10.78 |  |  |  |  |  |  |  |  |  |  |  |  | 21.3 (≈ 49.4 µM) | 0.66 | 
